Results pooled from the literature.
Compare with care: the assays were run in different laboratories.
Target: Mitogen-activated protein kinase kinase kinase 10 (MAP3K10, Homo sapiens, UniProt Q02779)

Structure (SMILES) | effect on | method | concentration | remaining binding [%]
COc1cnc(Nc2cccc(S(N)(=O)=O)c2)nc1N1CCN(c2ccccc2)CC1 | binding | competition with immobilised ligand | 1 µM | 89
FC(F)(F)Oc1cccc(-c2cnc3ccc(-c4ccncc4)nn23)c1 | cell-free assay | competition with immobilised ligand | 5 µM | 58
c1cncc(-c2cccc(Nc3nccc(NC4CCCCC4)n3)c2)c1 | binding | competition with immobilised ligand | 10 µM | 49
CN(C)c1nccc(-c2cnn3ncccc23)n1 | binding |  | 1 µM | 98
O=C(NCC1CCOCC1)c1n[nH]cc1NC(=O)c1c(F)cccc1F | binding | competition with immobilised ligand | 1 µM | 100
O=C(c1ccc(Nc2nccc(-c3cc4ccccc4s3)n2)cc1)N1CCC(N2CCCC2)CC1 | binding | competition with immobilised ligand | 1 µM | 21
c1cnn2ncc(-c3ccnc(N4CCC45COC5)n3)c2c1 | binding |  | 1 µM | 100
CN(C(=O)c1ccccc1)c1cc(N(C)c2ccc3c(c2)CCc2ccc(C(=O)NCCN4CCOCC4)cc2C3=O)ccc1F | cell-free assay | competition with immobilised ligand | 1 µM | 75
Cc1cnn2ncc(-c3ccnc(N(C)C)n3)c2c1 | binding |  | 1 µM | 100
COc1ccc2c(c1)O[C@H](c1ccc(OC)c(OC)c1)C[C@@H]2NC(=O)C1(c2ccc3c(c2)OC(F)(F)O3)CC1 | cell-free assay | competition with immobilised ligand | 1 µM | 97
O=C(c1ccc(Nc2ncc(Cl)c(-c3ccc(Cl)s3)n2)cc1)N1CCC(N2CCCC2)CC1 | binding | competition with immobilised ligand | 1 µM | 0
N[C@@H]1CCN(c2nccc(-c3cnn4ncccc34)n2)C1 | binding |  | 1 µM | 100
COc1cc(-c2cn(C3CCc4ccccc4N(CC(F)(F)F)C3=O)nn2)ccc1-n1ccc(C)n1 (stereo not drawn) | cell-free assay | competition with immobilised ligand | 1 µM | 96
Cc1cnc(Nc2ccc(C(=O)N3CCC(N4CCCC4)CC3)cc2)nc1-c1cc2ccccc2s1 | binding | competition with immobilised ligand | 1 µM | 0
Nc1ncc2c(n1)-c1c([nH]c3ccc(C#CC4CC4)cc13)CCCC2 | binding | competition with immobilised ligand | 1 µM | 91
CC(=O)N1CCC(c2ccc(C(=O)NC(=N)N)cc2C(F)(F)F)CC1 | cell-free assay | competition with immobilised ligand | 1 µM | 95
CCN1CCN(Cc2ccc(C(=O)Nc3ccc(C)c(Oc4ccc5c(c4)CC(=O)N5)c3)cc2C(F)(F)F)CC1 | binding | competition with immobilised ligand | 1 µM | 100
CN1CCN(c2cnc3c(C4CCN(C(=O)c5ccc(OC(F)(F)F)cc5N)CC4)ncnc3c2)CC1 | cell-free assay | competition with immobilised ligand | 1 µM | 100
CN(C)c1nccc(-c2cnc3ncccn23)n1 | binding |  | 1 µM | 72
CNC(=O)c1ccc(Nc2ncc(C(F)(F)F)c(NCc3nccnc3N(C)S(C)(=O)=O)n2)cc1 | cell-free assay | competition with immobilised ligand | 0.1 µM | 68
CN(CCCC(F)(F)F)c1nccc(-c2cnn3ncccc23)n1 | binding |  | 1 µM | 0
